Data set [1] relates to Pseudomonas aeruginosa PAO1. Nature of the data set: Inhibition of Pseudomonas aeruginosa PAO1 LasB using ECR as substrate assessed as reduction in elastin hydrolysis at 50 uM incubated for 16 hrs by congo-red dye based spectrophotometry relative to control. The essentials: (§1)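 The enzyme source was LasB secreted into P. aeruginosa culture supernatant, with elastin congo-red as substrate. Elastin degradation releases congo-red dye into the supernatant, which is quantified spectrophotometrically.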

Data set [2] relates to Pseudomonas aeruginosa PAO1. Nature of the data set: Inhibition of Pseudomonas aeruginosa PAO1 LasB using ECR as substrate assessed as reduction in elastin hydrolysis at 25 uM incubated for 16 hrs by congo-red dye based spectrophotometry relative to control. The essentials:
as §1

Data set [3] is described as follows: Inhibition of Pseudomonas aeruginosa LasB using Abz-Ala-Gly-Leu-Ala-p-Nitro-Benzyl-Amide as substrate measured for every 60 sec for 30 mins by UV-fluorescence based assay. The essentials:
(§2)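 Purified LasB enzyme in a fluorometric inhibition assay adapted from a published method. Compounds were screened at a single concentration of 30 μM (follow-ups in duplicate), and selected compounds were retested over 0.4–200 μM in dose–response. A modified version added 0.01% Triton X-100 to the assay buffer.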

The target in data set [4] is T1, Angiotensin-converting enzyme (Oryctolagus cuniculus, UniProt P12822).
T1 sequence (P12822 whole entry): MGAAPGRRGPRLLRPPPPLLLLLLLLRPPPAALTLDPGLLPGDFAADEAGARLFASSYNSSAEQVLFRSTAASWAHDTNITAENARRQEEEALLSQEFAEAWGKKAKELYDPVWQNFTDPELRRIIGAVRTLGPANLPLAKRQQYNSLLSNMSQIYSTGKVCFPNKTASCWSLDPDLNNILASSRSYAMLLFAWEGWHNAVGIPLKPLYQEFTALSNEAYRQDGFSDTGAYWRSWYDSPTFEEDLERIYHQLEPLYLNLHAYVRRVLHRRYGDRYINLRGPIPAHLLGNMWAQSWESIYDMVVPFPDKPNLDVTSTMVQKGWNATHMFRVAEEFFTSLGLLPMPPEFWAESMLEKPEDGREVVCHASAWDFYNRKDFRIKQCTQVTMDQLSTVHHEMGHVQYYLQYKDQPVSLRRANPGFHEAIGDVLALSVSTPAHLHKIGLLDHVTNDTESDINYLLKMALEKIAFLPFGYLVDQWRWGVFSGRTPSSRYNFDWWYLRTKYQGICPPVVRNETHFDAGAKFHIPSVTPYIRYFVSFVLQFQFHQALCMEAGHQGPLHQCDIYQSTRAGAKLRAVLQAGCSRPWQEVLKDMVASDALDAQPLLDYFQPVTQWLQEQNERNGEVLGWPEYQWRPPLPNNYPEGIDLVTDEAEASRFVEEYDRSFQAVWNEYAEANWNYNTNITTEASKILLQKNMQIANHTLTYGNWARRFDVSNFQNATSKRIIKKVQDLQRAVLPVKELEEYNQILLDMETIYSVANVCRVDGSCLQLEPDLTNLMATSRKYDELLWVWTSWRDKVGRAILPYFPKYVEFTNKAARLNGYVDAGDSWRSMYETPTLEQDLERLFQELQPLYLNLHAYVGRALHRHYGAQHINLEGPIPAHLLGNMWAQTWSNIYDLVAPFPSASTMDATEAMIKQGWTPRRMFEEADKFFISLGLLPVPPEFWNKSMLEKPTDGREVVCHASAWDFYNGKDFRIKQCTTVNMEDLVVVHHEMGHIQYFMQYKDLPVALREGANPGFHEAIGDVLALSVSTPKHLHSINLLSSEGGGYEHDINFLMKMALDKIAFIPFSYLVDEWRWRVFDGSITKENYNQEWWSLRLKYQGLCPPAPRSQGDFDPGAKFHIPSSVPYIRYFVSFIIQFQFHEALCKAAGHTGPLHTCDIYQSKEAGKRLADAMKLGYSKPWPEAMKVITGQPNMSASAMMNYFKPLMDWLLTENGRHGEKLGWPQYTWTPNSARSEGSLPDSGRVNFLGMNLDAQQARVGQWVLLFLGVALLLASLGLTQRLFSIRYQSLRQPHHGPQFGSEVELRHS
Briefly: Inhibition of rabbit ACE using Abz-FRK(DNP)-P as substrate measured for every 30 sec for 5 mins by UV-fluorescence based assay.

Data set [5] deals with 72 kDa type IV collagenase (Homo sapiens, UniProt P08253). Nature of the data set: Inhibition of human MMP2.
72 kDa type IV collagenase, sequence (P08253 whole entry): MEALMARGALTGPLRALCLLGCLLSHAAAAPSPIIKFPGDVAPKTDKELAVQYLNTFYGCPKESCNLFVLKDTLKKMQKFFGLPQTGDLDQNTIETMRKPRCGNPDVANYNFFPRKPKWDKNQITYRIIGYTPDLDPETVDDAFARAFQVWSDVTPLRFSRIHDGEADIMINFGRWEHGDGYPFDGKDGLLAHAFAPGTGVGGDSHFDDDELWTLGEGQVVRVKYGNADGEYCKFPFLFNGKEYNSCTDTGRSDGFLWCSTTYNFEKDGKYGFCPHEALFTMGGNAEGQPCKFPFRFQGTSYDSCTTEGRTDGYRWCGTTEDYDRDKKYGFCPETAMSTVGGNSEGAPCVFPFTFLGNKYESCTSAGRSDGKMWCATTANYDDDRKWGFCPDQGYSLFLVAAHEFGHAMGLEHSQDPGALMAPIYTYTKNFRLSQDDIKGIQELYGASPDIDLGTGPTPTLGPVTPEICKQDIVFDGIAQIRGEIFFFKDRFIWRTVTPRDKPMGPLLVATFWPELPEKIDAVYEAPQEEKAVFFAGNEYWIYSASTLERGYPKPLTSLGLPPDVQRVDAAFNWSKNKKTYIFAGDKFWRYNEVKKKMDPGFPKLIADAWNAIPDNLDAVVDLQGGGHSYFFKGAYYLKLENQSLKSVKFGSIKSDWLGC
The next data set concerns the target Collagenase 3 (Homo sapiens, UniProt P45452). Briefly: Inhibition of human MMP13.
The target of a further data set is T2, Interstitial collagenase (Homo sapiens, UniProt P03956).
T2 sequence (P03956 whole entry): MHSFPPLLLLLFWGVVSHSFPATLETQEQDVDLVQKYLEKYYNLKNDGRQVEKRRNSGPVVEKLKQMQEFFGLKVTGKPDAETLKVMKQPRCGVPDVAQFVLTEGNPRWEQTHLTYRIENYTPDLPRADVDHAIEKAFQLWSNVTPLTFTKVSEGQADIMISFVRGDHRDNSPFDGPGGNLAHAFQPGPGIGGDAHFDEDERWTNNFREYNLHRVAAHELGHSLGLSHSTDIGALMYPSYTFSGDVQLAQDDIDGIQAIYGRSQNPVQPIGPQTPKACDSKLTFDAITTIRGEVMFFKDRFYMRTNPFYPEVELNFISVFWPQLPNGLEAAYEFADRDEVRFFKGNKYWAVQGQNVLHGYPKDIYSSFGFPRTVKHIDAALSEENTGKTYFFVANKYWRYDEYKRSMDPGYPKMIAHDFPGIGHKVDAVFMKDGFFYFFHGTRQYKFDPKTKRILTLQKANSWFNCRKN
Briefly: Inhibition of human MMP1.

The test system of data set [6] is ACE (off-target) relative to Pseudomonas aeruginosa PAO1 LasB. Nature of the data set: Selectivity index, ratio of Ki for rabbit ACE to Ki for Pseudomonas aeruginosa PAO1 LasB. The note with it: read-out: Ratio Ki. The data set is classed as toxicity.
A short description of data set [7]: Inhibition of Pseudomonas aeruginosa LasB using Abz-Ala-Gly-Leu-Ala-p-Nitro-Benzyl-Amide as substrate by micro-titer based fluorimetric assay. The essentials:
as §2

On to `O=C(O)CC1(C(=O)NCc2c[nH]c3ccccc23)Cc2ccccc2C1`, for which the inhibition is 35% in [1] and 23% in data set [2]. The Ki in data set [3] is 3.54 µM; in data set [4], more than 57 µM.

Take `O=C(O)CC1(C(=O)NCCc2nc3ccccc3s2)Cc2ccccc2C1`: the inhibition stood at 21% in data set [1] and 11% in [2]. Also, the Ki in [3] is 10.5 µM; in [4] it was more than 57 µM.

For `O=C(O)CC1(C(=O)NCCc2cc3ccccc3o2)Cc2ccccc2C1`, the inhibition in [1] turned out to be 25%; in data set [2] it was 16%. The Ki in data set [3] is 5.66 µM; in [4], more than 57 µM.

Take `CC(NC(=O)CC1(C(=O)O)Cc2ccccc2C1)c1cc2ccccc2o1` (racemic): the inhibition in data set [1] is 22%. The results for the Ki in data set [3] and in data set [4] were 14.8 µM and more than 57 µM, respectively.

In the case of `Cn1cc(CNC(=O)C2(CC(=O)O)Cc3ccccc3C2)cn1`, the inhibition in data set [1] came out at 42%. In addition, the Ki in [3] is 4.04 µM; in data set [4], more than 57 µM.

With `Cc1cc(Br)ccc1C(=O)NC1=NC(=O)CN1`, the Ki in data set [3] is 18.1 µM; in data set [4], more than 57 µM.

Turning to `O=C(O)CC1(C(=O)NCc2cc3ccccc3s2)Cc2ccccc2C1`, the inhibition in [1] is 57%; in data set [2] it was 47%. For the same compound, the Ki is 0.62 µM in [3] and more than 57 µM in data set [4].

`O=C(O)CC1(C(=O)NCCc2nc3ccccc3[nH]2)Cc2ccccc2C1`: the inhibition in data set [1] is 18%; in [2], 11%. Moreover, the inhibition constant (Ki) in [3] was 13.6 µM; in data set [4], more than 57 µM.

As for `O=C(O)CC1(C(=O)NCc2ccccc2)Cc2ccccc2C1`, the inhibition was 54% in [1] and 43% in data set [2]. For the same compound, the inhibitory constant (Ki) in data set [3] was 1.75 µM; in [4] it was more than 57 µM.

As to `C[C@@H](NC(=O)C1(CC(=O)O)Cc2ccccc2C1)c1cc2ccccc2o1`, the inhibition turned out to be 44% in [1] and 33% in [2]. Also, the Ki was 2.27 µM in [3] and more than 57 µM in data set [4].

For the compound `O=C(CC1(C(=O)O)Cc2ccccc2C1)NCc1ccc2ccccc2n1`, the inhibition in data set [1] worked out at 7%. The affinity in [3] corresponds to a Ki of 76.2 µM.

`Cn1c(CNC(=O)C2(CC(=O)O)Cc3ccccc3C2)cc2ccccc21`: the figures for the inhibition in data set [1] and in data set [2] were 60% and 51%, respectively. Further, the inhibitory constant (Ki) is 0.69 µM in [3] and more than 57 µM in [4].

On to `Cc1ccc2oc(CNC(=O)CC3(C(=O)O)Cc4ccccc4C3)cc2c1`, for which, in data set [1], the inhibition worked out at 2%. For the same compound, the results for the Ki in [3] and in data set [4] were more than 92 µM and more than 57 µM, respectively.

`O=C(O)CC1(C(=O)NCc2ncc(-c3ccccc3)s2)Cc2ccccc2C1`: the inhibition in data set [1] was determined as 54%; in data set [2], 42%. Besides, the Ki is 1.19 µM in data set [3] and more than 57 µM in data set [4].

As to `Cn1c(CNC(=O)C2(CC(=O)O)Cc3ccccc3C2)nc2ccccc21`, the inhibition is 32% in data set [1] and 21% in data set [2]. For the same compound, the Ki was 12.5 µM in data set [3] and 18 µM in [4].

`O=C(O)CC1(C(=O)NCCc2cc3ccccc3s2)Cc2ccccc2C1`: the figures for the inhibition in [1] and in data set [2] were 28% and 18%, respectively. Further, the Ki in data set [3] was found to be 4.85 µM; in data set [4] it was 40.6 µM.

Take `O=C(O)CC1(C(=O)NCc2cc3ccccc3o2)Cc2ccccc2C1`: the figures for the inhibition in data set [1] and in [2] were 54% and 45%, respectively. For the same compound, the Ki is 1.4 µM in data set [3] and more than 57 µM in data set [4].

`O=C(O)CC1(C(=O)NCc2coc3ccccc23)Cc2ccccc2C1`: the inhibition in data set [1] is 51%; in data set [2] it was 41%. The values for the Ki in data set [3] and in [4] were 1.9 µM and 31.3 µM, respectively.

As for `O=C(O)CC1(C(=O)NCc2cc3ccccc3[nH]2)Cc2ccccc2C1`, the inhibition stood at 49% in data set [1] and 35% in data set [2]. For the same compound, the Ki in data set [3] is 1.08 µM; in data set [4], more than 57 µM.

For the compound `Cn1cc(CNC(=O)CC2(C(=O)O)Cc3ccccc3C2)cn1`, the inhibition in data set [1] is 8%. Moreover, the Ki is more than 92 µM in data set [3] and more than 57 µM in [4].

`Cc1ccc2oc(CNC(=O)C3(CC(=O)O)Cc4ccccc4C3)cc2c1`: the inhibition in data set [1] is 60%. In addition, the Ki is 0.45 µM in [3] and more than 57 µM in [4].

Consider `C[C@H](NC(=O)C1(CC(=O)O)Cc2ccccc2C1)c1cc2ccccc2o1`, for which the inhibition is 47% in data set [1] and 37% in data set [2]. For the same compound, the results for the Ki in data set [3] and in data set [4] were 3.21 µM and more than 57 µM, respectively.

On to `O=C(O)CC1(C(=O)NCc2nc3ccccc3[nH]2)Cc2ccccc2C1`, for which the inhibition in [1] was determined as 20%; in data set [2], 11%. The figures for the inhibition constant (Ki) in data set [3] and in [4] were 21.5 µM and more than 57 µM, respectively.

As for `O=C(O)CC1(C(=O)NCc2nc(-c3ccccc3)cs2)Cc2ccccc2C1`, the IC50 (in data set [5]; on Collagenase 3; on Interstitial collagenase) was more than 10 µM in each case. Besides, the inhibition in data set [1] amounted to 76%; in [2] it was 68%. Moreover, the selectivity ratio in [6] was more than 356. Moreover, the Ki in [3] is 0.12 µM; in data set [4] it was more than 57 µM.

For `O=C(O)CC1(C(=O)NCc2nc3ccccc3s2)Cc2ccccc2C1`, the IC50 (in data set [5]; on Collagenase 3; on Interstitial collagenase) was more than 10 µM throughout. The inhibition in data set [1] is 79%; in data set [2], 69%. Also, in [6], the selectivity ratio is more than 356. The figures for the Ki in data set [3] and in data set [4] were 0.16 µM and more than 57 µM, respectively.

In the case of `O=C(O)CC1(C(=O)NCc2nccs2)Cc2ccccc2C1`, the inhibition was 65% in data set [1] and 55% in [2]. Besides, the results for the Ki in [3] and in data set [4] were 0.61 µM and more than 57 µM, respectively.

`O=C(O)CC1(C(=O)NCCc2cc3ccccc3[nH]2)Cc2ccccc2C1`: the inhibition in [1] turned out to be 25%; in data set [2], 18%. The values for the Ki in data set [3] and in [4] were 4.34 µM and more than 57 µM, respectively.

With `Cc1ccccc1OCC(=O)N(CCC(=O)O)Cc1cccc(F)c1F`, the results for the Ki in data set [3] and in data set [4] were 6.87 µM and more than 57 µM, respectively.

As for `O=C(O)CC1(C(=O)NCc2ccc3ccccc3n2)Cc2ccccc2C1`, the inhibition in data set [1] stood at 63%. Besides, the Ki in data set [3] is 0.61 µM; in data set [4], more than 57 µM.

In turn, `NC(=O)[C@H](Cc1ccc(O)cc1)NC(=O)[C@H](Cc1ccccc1)NC(=O)CS` came in with a Ki in data set [7] of 0.041 µM.

Values taken from ChEMBL document CHEMBL4715924, “Virtual Screening Approach to Identifying a Novel and Tractable Series of Pseudomonas aeruginosa Elastase Inhibitors” (ACS Med Chem Lett, 2021).
